Assay [1] has as its system Rattus norvegicus. The assay is described as follows: Decrease in total cholesterol levels in high-cholesterol diet fed Wistar rat at 4 mg/kg/day. Also on record: scale not given: the % may be the effect or the level left. The assay is classed as functional. The method, boiled down:
(§1)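 Rats fed a high-cholesterol, high-fat diet; drug suspended in 0.5% sodium carboxymethyl cellulose (40 mg/100 ml) and given intragastrically at 4 mg/kg/day. After a 16 h fast, tail blood was collected and serum total cholesterol and LDL-cholesterol measured. 8–18 rats per group; percent change calculated against high-cholesterol-diet animals.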

Assay [2] relates to Rattus norvegicus. Nature of the assay: Decrease in LDL-cholesterol levels in high-cholesterol diet fed Wistar rat at 4 mg/kg/day. It is filed as functional. Details: scale not given: the % may be the effect or the level left. A digest of the protocol: as §1

Consider `O=C1[C@H](c2ccc(F)cc2)[C@@H](c2ccc(O)cc2)N1CC[C@H](O)c1ccc(F)cc1`, for which the Activity is given as -26% in assay [1] and -22% in assay [2].

With `O=C1[C@H](c2ccc(F)cc2)[C@@H](c2ccc(O)cc2)N1CC[C@@H](O)c1ccc(F)cc1`, the Activity was -17% in assay [1] and -5% in assay [2].

On to `O=C1[C@@H](c2ccc(F)cc2)[C@H](c2ccc(O)cc2)N1CC[C@@H](O)c1ccc(F)cc1`, for which the Activity in assay [1] is reported as -18%; in assay [2], -35%.

On to `O=C1[C@@H](c2ccc(F)cc2)[C@H](c2ccc(O)cc2)N1CC[C@H](O)c1ccc(F)cc1`, for which the Activity in assay [1] is -25%; in assay [2], -29%.

Consider `O=C1[C@H](CC[C@H](O)c2ccc(F)cc2)[C@@H](c2ccc(O)cc2)N1c1ccc(F)cc1` [EZETIMIBE], for which the Activity in assay [1] is on record as -51%; in assay [2], -47%.

These data come from ChEMBL document CHEMBL1143769, “Ezetimibe analogs with a reorganized azetidinone ring: Design, synthesis, and evaluation of cholesterol absorption inhibitions” (2007).
